# Results of several laboratories.
Compound,cell line,assay,conditions,IC50 [µM]
COc1c(C)c(OC)c2c(c1C)OC(c1ccccc1)CC2=O (stereo not drawn),FaDu,"cell growth or viability, SRB",72 h,> 50
CN1C(=O)c2cc(C(N)=O)nc3c(N)c(Cl)c(N)c1c23,Calu-3,cell growth or viability,,17.6
Cc1ccc(O)cc1,B16F0,"cell growth or viability, MTT",48 h,1900
COc1ccc(-c2nc3ccc(C)cc3[nH]2)cc1OC,MCF7,"cell growth or viability, MTT",48 h,> 100
O=C(/C=C/c1ccc(O)c(O)c1)O[C@@H]1C[C@](O)(C(=O)O)C[C@@H](O)[C@H]1O,HEp-2,"cell growth or viability, WST-1",48 h,5.1
CC[C@@]1(O)C(=O)OCc2c1cc1n(c2=O)Cc2cc3ccccc3nc2-1,P388,"cell growth or viability, MTT",96 h,0.004
Cc1ccc2nc(-c3c(F)cccc3Cl)[nH]c2c1,MCF7,"cell growth or viability, MTT",48 h,> 100
CC(C)[C@H](N)C(=O)N1CCC[C@H]1B(O)O,NOMO-1,"cell growth or viability, ATP luminescence",5 days,0.031
COc1ccc(-c2nc3ccc(C)cc3[nH]2)cc1O,MCF7,"cell growth or viability, MTT",48 h,23.7
Cc1[nH]c2ccccc2c1CCNCc1ccc(/C=C/C(=O)NO)cc1,C13,"cell growth or viability, crystal violet",,0.0093
COc1ccc(CC(C)NCC(O)c2ccc(O)c(NC=O)c2)cc1 (stereo not drawn),THP-1,"TNF-α release, inhibitor","17 h, LPS-stimulated",0.006
CN1/C(=N/c2ccc(Cl)cc2)c2cc(C(N)=O)nc3c(N)c(Cl)c(N)c1c23,Calu-3,cell growth or viability,,10.4
Cc1ccc2nc(-c3ccco3)n(Cc3ccccc3)c2c1,MCF7,"cell growth or viability, MTT",,41.5
N#Cc1cc([N+](=O)[O-])c2sc(C(N)=O)[n+]([O-])c2c1,THP-1,"TNF-α release, inhibitor, ELISA","17 h, LPS-stimulated",1.95
CC[C@@H](C)[C@H](N)C(=O)N1Cc2ccccc2C1,NOMO-1,"cell growth or viability, ATP luminescence",48 h,4.18
Nc1ncnc2c1ncn2[C@@H]1O[C@H](CO)[C@@H](O)[C@@H]1O,FaDu,cell growth or viability,72 h,> 20
CC(NCCc1ccc(O)cc1)C(O)c1ccc(O)cc1 (stereo not drawn),THP-1,"TNF-α release, inhibitor","17 h, LPS-stimulated",3.5
CC(C)c1ccccc1S(=O)(=O)c1cc(N)c2ncccc2c1[N+](=O)[O-],FaDu,cell growth or viability,72 h,> 20
COc1ccc(C(=O)O[C@@H]2CN3Cc4c(cc5c(c4OC)OCO5)[C@@]24C=C[C@H](OC)C[C@@H]34)cc1,SAOS-2,"cell growth or viability, WST-1",,> 10
Cc1ccc2nc(-c3ccc(Cl)c(Cl)c3)[nH]c2c1,MCF7,"cell growth or viability, MTT",48 h,50.8
Nc1c2c(nc3ccccc13)CCCC2O (stereo not drawn),FaDu,cell growth or viability,72 h,> 20
CCOc1cc(OCC)cc(C(=O)O[C@@H]2CN3Cc4c(cc5c(c4OC)OCO5)[C@@]24C=C[C@H](OC)C[C@@H]34)c1,SAOS-2,"cell growth or viability, WST-1",,2.8
C=CCn1c(-c2ccc(OC)c(OC)c2)nc2ccccc21,MCF7,"cell growth or viability, MTT",,37
CC(C)[C@H](N)c1nc2cc(-c3ccncc3F)sc2c(=O)[nH]1,CAPAN-1,"cell growth or viability, MTT",,0.049
CC(C)C[C@H](NC(=O)[C@H](Cc1ccccc1)NC(=O)c1cnccn1)B(O)O,SK-MEL3,"cell growth or viability, ATP luminescence",,0.0099
CC(CCc1ccc(O)cc1)NCCc1ccc(O)c(O)c1 (stereo not drawn),THP-1,"TNF-α release, inhibitor, ELISA","17 h, LPS-stimulated",0.09
CCN(CC)CCOC(=O)C1(c2ccc([N+](=O)[O-])cc2)CCCC1,FaDu,cell growth or viability,72 h,> 20
CN(C)c1ccc(-c2nc3ccccc3[nH]2)cc1,MCF7,"cell growth or viability, MTT",48 h,> 100
CC(=O)O[C@H]1C(=O)[C@@]2(C)[C@H]([C@H](OC(=O)c3ccccc3)[C@]3(O)C[C@H](OC(=O)[C@H](O)[C@@H](NC(=O)c4ccccc4)c4ccccc4)C(C)=C1C3(C)C)[C@]1(OC(C)=O)CO[C@@H]1C[C@@H]2O,Panc02,"cell growth or viability, CCK-8",72 h,0.0833
COc1ccc(-c2nc3ccccc3n2Cc2ccccc2)cc1OC,MCF7,"cell growth or viability, MTT",,22.2
O=C(/C=C/c1ccc2ncn(CC3CCCCC3)c(=O)c2c1)NO,SW-620,"cell growth or viability, SRB",48 h,1.16
COc1cc(Nc2nccc(-c3cnn4nc(OC)ccc34)n2)cc(C(F)(F)F)c1,J82,"cell growth or viability, ATP luminescence",,0.85
COc1ccc(CCN(C)CCc2ccc(OC)c(OC)c2)cc1OC,FaDu,cell growth or viability,72 h,> 20
CCCn1cnc2ccc(/C=C/C(=O)NO)cc2c1=O,SW-620,"cell growth or viability, SRB",48 h,2.7
COc1c2c(cc3c1OCO3)[C@]13C=C[C@H](OC)C[C@H]1N(C2)C[C@H]3OC(=O)c1cccc(C)c1,SAOS-2,"cell growth or viability, WST-1",,> 10
CCCCCCCCCCCC(=O)Oc1c(C)c(O)c(C(=O)/C=C/c2ccccc2)c(OC)c1C,FaDu,"cell growth or viability, SRB",72 h,> 50
CC(=O)CC(c1ccccc1)c1c(O)c2ccccc2oc1=O (stereo not drawn),FaDu,cell growth or viability,72 h,> 20
O=c1[nH]cc(F)c(=O)[nH]1,HEp-2,"cell growth or viability, WST-1",48 h,9.3
O=C(/C=C/c1ccc2ncn(CC3CCCC3)c(=O)c2c1)NO,SW-620,"cell growth or viability, SRB",48 h,1.19
CCN(CC)CCNC(=O)COc1ccc(OC)cc1,FaDu,cell growth or viability,72 h,> 20
CCn1cnc2ccc(/C=C/C(=O)NO)cc2c1=O,SW-620,"cell growth or viability, SRB",48 h,6.69
O=c1c(O)c(-c2ccc(O)cc2)oc2cc(O)cc(O)c12,HEp-2,"cell growth or viability, WST-1",48 h,30.3
CNC[C@H](O)c1ccc(O)c(O)c1,THP-1,"TNF-α release, inhibitor","17 h, LPS-stimulated",0.07
Clc1ccc(N2CCN(Cc3c[nH]c4ncccc34)CC2)cc1,FaDu,cell growth or viability,72 h,> 20
CC1(C)CC[C@]2(C)CC[C@]3(C)C(=CC[C@@H]4[C@@]5(C)CC[C@H](O)C(C)(C)[C@@H]5CC[C@]43C)[C@@H]2C1,HEp-2,"cell growth or viability, WST-1",48 h,85.6
